A short description of series [1]: Toxicity in BALB/c mouse assessed as glucose level at 10 mg/kg, ip measured at 30 mins (reference value: 106 to 141 mg/dl). The note with it: in vivo.
The target of series [2] is T1, Ectonucleotide pyrophosphatase/phosphodiesterase family member 1 (Homo sapiens, UniProt P22413).
T1 sequence (P22413 whole entry): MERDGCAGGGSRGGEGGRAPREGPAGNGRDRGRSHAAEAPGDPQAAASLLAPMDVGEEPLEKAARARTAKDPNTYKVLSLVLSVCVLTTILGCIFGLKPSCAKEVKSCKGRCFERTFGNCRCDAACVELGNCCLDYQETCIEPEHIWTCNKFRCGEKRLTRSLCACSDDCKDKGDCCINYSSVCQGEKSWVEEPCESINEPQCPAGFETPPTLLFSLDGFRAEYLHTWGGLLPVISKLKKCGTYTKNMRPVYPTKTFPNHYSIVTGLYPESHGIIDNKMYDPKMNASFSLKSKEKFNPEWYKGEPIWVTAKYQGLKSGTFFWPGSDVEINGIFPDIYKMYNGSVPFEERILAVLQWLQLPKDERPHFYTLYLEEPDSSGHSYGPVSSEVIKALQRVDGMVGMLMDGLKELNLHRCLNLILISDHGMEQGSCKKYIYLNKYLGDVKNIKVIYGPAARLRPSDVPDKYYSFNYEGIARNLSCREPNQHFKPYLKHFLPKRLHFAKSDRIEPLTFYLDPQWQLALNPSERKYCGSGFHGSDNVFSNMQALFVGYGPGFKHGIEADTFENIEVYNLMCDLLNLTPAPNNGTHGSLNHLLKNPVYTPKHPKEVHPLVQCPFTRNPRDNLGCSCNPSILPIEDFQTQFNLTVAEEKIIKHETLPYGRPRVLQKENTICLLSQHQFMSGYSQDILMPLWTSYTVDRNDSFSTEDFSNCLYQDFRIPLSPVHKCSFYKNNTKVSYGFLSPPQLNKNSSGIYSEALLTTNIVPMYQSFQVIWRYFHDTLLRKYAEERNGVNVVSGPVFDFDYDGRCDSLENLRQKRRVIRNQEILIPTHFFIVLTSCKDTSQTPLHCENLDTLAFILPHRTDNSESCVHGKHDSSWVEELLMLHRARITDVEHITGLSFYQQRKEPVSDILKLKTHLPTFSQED
The series can be described thus: Inhibition of human NPP1 transfected in COS7 cells using pNP-TMP as substrate incubated for 35 mins. Type of series: cell-based.

Series [3] is described as follows: Toxicity in BALB/c mouse assessed as glucose level at 10 mg/kg, ip measured at 60 mins (reference value: 106 to 141 mg/dl). The note with it: in vivo.
Series [4] can be described thus: Toxicity in BALB/c mouse assessed as glucose level at 20 mg/kg, ip measured at 60 mins (reference value: 106 to 141 mg/dl). The note with it: in vivo.
Series [5] in a line: Toxicity in BALB/c mouse assessed as glucose level at 10 mg/kg, ip measured at 0 hrs (reference value: 106 to 141 mg/dl). The class given is organism-based. As to conditions: in vivo. Summed up: (§1)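 Male BALB/c mice weighing 30-35 g, five per group. Given i.p. at 10 or 20 mg/kg in (2-hydroxypropyl)-β-cyclodextrin solution. Control group received vehicle alone. Blood glucose (mg/dL) measured at 0, 30, 60, 90 and 120 min after injection.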

Series [6] has as its system HT-29. The series can be described thus: Antiproliferative activity against human HT-29 cells assessed as reduction in cell growth incubated for 24 hrs by MTT assay. The note with it: HT-29, 24 h. The class given is functional, cell-based. In outline:
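HT-29 colon cancer cells seeded per well and incubated overnight, then exposed for 24 h to serial dilutions of compound (10 mM DMSO stock diluted in medium), with doxorubicin and DMSO controls. MTT (0.5 mg/mL) added for 2 h at 37 °C, formazan dissolved in DMSO, absorbance read at 570 nm. IC50 from triplicate assays, mean ± S.E.M.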
A general note: Formazan colour is commonly taken as a measure of viable cells.

The next series concerns WI-38. Description: Cytotoxicity against human WI-38 cells assessed as reduction in cell growth incubated for 24 hrs by MTT assay. The class given is cell-based. As to conditions: WI-38, 24 h. Summed up: (§2)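 MTT assay. Cells seeded at 4 × 10^4 per well and incubated overnight. Treated 24 h; DMSO served as negative control and doxorubicin as positive control. MTT dye 0.5 mg/mL added for 2 h at 37 °C, formazan dissolved in DMSO, absorbance read at 570 nm. Single-concentration screen at 10; dose-dependent dilutions gave IC50. WI-38 fibroblasts grown in DMEM with 10% FBS and 1% penicillin/streptomycin. Triplicate means ± S.E.M.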

A short description of series [7]: Toxicity in BALB/c mouse assessed as glucose level at 20 mg/kg, ip measured at 120 mins (reference value: 106 to 141 mg/dl). The note with it: in vivo.
Series [8] can be described thus: Toxicity in BALB/c mouse assessed as glucose level at 10 mg/kg, ip measured at 90 mins (reference value: 106 to 141 mg/dl). The note with it: in vivo.
The next series has as its system MCF7. Description: Antiproliferative activity against human MCF7 cells assessed as reduction in cell growth at 10 uM incubated for 24 hrs by MTT assay relative to control. The class given is functional. In outline: as §2
Series [9] deals with T2, Ectonucleotide pyrophosphatase/phosphodiesterase family member 3 (Homo sapiens, UniProt O14638).
T2 sequence (O14638 whole entry): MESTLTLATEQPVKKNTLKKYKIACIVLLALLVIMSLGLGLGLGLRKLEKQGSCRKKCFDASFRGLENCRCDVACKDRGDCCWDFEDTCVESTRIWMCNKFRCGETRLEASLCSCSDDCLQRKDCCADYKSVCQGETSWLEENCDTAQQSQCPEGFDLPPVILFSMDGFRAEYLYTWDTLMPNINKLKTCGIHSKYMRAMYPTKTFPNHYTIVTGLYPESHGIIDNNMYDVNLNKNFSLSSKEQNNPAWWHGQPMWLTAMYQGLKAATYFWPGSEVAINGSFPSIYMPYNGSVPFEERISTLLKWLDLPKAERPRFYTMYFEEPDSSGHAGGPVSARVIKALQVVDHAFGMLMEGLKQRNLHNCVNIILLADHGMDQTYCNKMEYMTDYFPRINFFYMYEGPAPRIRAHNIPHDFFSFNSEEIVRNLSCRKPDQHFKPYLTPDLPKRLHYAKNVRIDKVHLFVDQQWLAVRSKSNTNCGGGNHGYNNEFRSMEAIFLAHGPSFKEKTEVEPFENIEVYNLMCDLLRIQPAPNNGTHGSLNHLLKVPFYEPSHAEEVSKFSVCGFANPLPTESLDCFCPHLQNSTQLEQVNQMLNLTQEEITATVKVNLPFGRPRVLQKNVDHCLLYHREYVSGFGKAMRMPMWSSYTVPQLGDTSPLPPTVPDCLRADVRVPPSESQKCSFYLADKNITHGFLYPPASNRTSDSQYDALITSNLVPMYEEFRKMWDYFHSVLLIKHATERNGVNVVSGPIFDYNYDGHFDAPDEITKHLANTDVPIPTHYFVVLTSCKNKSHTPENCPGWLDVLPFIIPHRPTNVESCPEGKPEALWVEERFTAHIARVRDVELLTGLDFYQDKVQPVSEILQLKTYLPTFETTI
The series can be described thus: Inhibition of human NPP3 transfected in COS7 cells using pNP-TMP as substrate incubated for 35 mins. Type of series: cell-based.

Series [10] in a line: Toxicity in BALB/c mouse assessed as glucose level at 20 mg/kg, ip measured at 90 mins (reference value: 106 to 141 mg/dl). As to conditions: in vivo.
Series [11] is described as follows: Toxicity in BALB/c mouse assessed as glucose level at 10 mg/kg, ip measured at 120 mins (reference value: 106 to 141 mg/dl). As to conditions: in vivo.
The nature of series [12]: Toxicity in BALB/c mouse assessed as glucose level at 20 mg/kg, ip measured at 30 mins (reference value: 106 to 141 mg/dl). As to conditions: in vivo.
The subject of series [13] is HT-29. The series can be described thus: Antiproliferative activity against human HT-29 cells assessed as reduction in cell growth at 10 uM incubated for 24 hrs by MTT assay relative to control. Type of series: functional. In outline:
as §2

Series [14] can be described thus: Toxicity in BALB/c mouse assessed as glucose level at 20 mg/kg, ip measured at 0 hrs (reference value: 106 to 141 mg/dl). Type of series: organism-based. The note with it: in vivo. Summed up: as §1

For the molecule `Cc1ccc(S(=O)(=O)NC(=O)n2ccc3cc(Br)cnc32)cc1`, the Activity in series [1] worked out at 103 mg/dL; in [3], 122 mg/dL; in [4] it was 114 mg/dL; in series [5] it was 108 mg/dL; in [7], 121 mg/dL; in [8], 124 mg/dL. Besides, the Activity in series [10] was 128 mg/dL; in [11], 121 mg/dL; in [12], 113 mg/dL; in series [14], 114 mg/dL. For the same molecule, the IC50 was determined as 1550 nM in series [2], 1580 nM with HT-29 [6], 18400 nM with WI-38 and 590 nM in series [9]. Moreover, the inhibition at 10 µM in the series with MCF7 is 28%; in the series with HT-29 [13], 82.4%.

One may read the IC50 as the concentration that inhibits the measured activity by half. The inhibition is the drop in the measured response relative to a control, in per cent.

For the origin of these results see ChEMBL document CHEMBL4814002, “Synthesis, biological evaluation, and docking studies of novel pyrrolo[2,3-b]pyridine derivatives as both ectonucleotide pyrophosphatase/phosphodiesterase inhibitors and antiproliferative agents” (Eur J Med Chem, 2021).
